Reference: ChEMBL document CHEMBL3745692, “Novel iodoacetamido benzoheterocyclic derivatives with potent antileukemic activity are inhibitors of STAT5 phosphorylation” (Eur J Med Chem, 2016)

Legend:
[1] = target: T1, Signal transducer and activator of transcription 5A (Homo sapiens) (UniProt P42229); assay: Inhibition of STAT5 phosphorylation in human K562 cells at 0.5 uM after 24 hrs by flow cytometry relative to control; format: cell-based
T1 sequence (whole entry): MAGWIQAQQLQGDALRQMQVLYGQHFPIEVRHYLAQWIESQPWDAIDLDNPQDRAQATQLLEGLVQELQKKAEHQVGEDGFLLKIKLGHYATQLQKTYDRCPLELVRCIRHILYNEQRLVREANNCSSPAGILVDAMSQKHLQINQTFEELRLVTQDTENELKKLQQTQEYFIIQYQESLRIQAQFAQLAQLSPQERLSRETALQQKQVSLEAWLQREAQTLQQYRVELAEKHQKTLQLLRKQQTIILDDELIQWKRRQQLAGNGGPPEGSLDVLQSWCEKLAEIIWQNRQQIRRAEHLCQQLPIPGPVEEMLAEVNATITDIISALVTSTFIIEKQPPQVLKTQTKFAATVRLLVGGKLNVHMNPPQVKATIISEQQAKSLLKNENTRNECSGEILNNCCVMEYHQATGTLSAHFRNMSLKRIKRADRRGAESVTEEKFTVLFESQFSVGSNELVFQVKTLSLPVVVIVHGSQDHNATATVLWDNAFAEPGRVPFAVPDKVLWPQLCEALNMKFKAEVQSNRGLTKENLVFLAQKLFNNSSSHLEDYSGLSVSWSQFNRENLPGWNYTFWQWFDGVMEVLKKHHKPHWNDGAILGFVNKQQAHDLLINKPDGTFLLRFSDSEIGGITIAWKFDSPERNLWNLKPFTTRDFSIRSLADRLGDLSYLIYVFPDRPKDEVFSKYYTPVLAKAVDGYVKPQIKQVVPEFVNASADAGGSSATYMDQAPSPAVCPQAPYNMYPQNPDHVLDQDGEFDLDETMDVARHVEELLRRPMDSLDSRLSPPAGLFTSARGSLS
In short: (§1)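 After 24 h exposure, about 1×10^6 K562 cells were PBS-washed and fixed/permeabilised for 20 min at 4 °C. They were then stained for 30 min at 4 °C with PE-conjugated anti-pSTAT5 monoclonal antibody, with an isotype antibody as control. Median fluorescence was read by flow cytometry and compared with untreated cells stained for pSTAT5.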

K562 [2] = assay: Potency index, ratio AC50 of imatinib mesilate to AC50 of compound for induction of apoptosis in human K562; format: functional
In short: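 K562 cells in RPMI 1640 with 10% FCS, treated 48 h over a concentration range. Apoptosis scored morphologically after acridine orange/ethidium bromide staining (≥300 cells counted, chromatin condensation, apoptotic bodies) and by annexin V-FITC/propidium iodide flow cytometry. AC50 is the concentration giving 50% apoptotic cells, mean ± SE of 2–3 experiments.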

K562 [3] = assay: Cell cycle arrest in human K562 cells assessed as accumulation at G2M-phase at 0.5 uM for 24 hrs by propidium iodide staining based flow cytometry (reference value: 12.89%); format: functional
In short: (§2)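 K562 cells in RPMI 1640 with 10% FCS, penicillin/streptomycin and L-glutamine, 5% CO2, 37 °C; exposed 24 h. Cells washed in ice-cold PBS, resuspended at 1×10^6/mL in hypotonic solution of propidium iodide 50 µg/mL in 0.1% sodium citrate plus 0.03% nonidet P-40 for 30 min. DNA content read as single-parameter flow cytometry histograms; phase distribution modelled.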

K562 [4] = assay: Potency index, ratio IC50 of imatinib mesilate to IC50 of compound for antiprolifertive activity against human K562; format: functional
In short: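 K562 cells grown in RPMI 1640 with 10% FCS at 37 °C, 5% CO2. 2×10^5 cells/mL exposed to a range of concentrations for 48 h. Viable cells counted by trypan blue exclusion, as % of control.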

K562 [5] = assay: Antiproliferative activity against human K562 cells after 48 hrs by trypan blue dye exclusion assay; format: functional, cell-based; conditions: K562, 48 h
K562 [6] = assay: Cell cycle arrest in human K562 cells assessed as accumulation at G1 phase at 0.5 uM for 24 hrs by propidium iodide staining based flow cytometry (reference value: 39.27%); format: functional; in short: as §2
[7] = target: T1, Signal transducer and activator of transcription 5A (Homo sapiens); assay: Inhibition of STAT5 phosphorylation in human K562 cells at 0.5 uM after 24 hrs by flow cytometry (reference value: 315.56); format: cell-based; in short: as §1
K562 [8] = assay: Induction of apoptosis in human K562 cells after 48 hrs by annexinV and propidium iodide staining based flow cytometry; format: functional, cell-based; conditions: K562, 48 h
In short: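 After 48 h drug exposure, 1×10^6 cells were washed in PBS and spun at 200×g for 5 min. They were stained with FITC-annexin V plus propidium iodide for 15 min at 20 °C and annexin V-positive cells counted by flow cytometry. Apoptosis was also scored morphologically with acridine orange/ethidium bromide, counting at least 300 cells. AC50 is the concentration inducing apoptosis in 50% of cells; mean ± SE from two to three experiments.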

K562 [9] = assay: Cell cycle arrest in human K562 cells assessed as accumulation at S-phase at 0.5 uM for 24 hrs by propidium iodide staining based flow cytometry (reference value: 47.84%); format: functional; in short: as §2

In the case of COc1cc2oc(C(=O)c3cc(OC)c(OC)c(OC)c3)c(C)c2cc1NC(=O)CI, the inhibition [1] is reported as 44%, the “Ratio IC50” value (K562 [2]) is reported as 2.7 and the Activity (K562 [3]) is reported as 28.76%. The “Ratio IC50” value (K562 [4]) was 3.1, the IC50 (K562 [5]) was 0.07 µM and the Activity (K562 [6]) was 35.78%. For the same compound, the Flu intensity [7] was 176, the AC50 (K562 [8]) was 0.25 µM and the Activity (K562 [9]) was 35.47%.
